Measured values of several laboratories.
Protocols differ between the studies behind these lines.
Organism: Clostridioides difficile
Observed: microbial growth

SMILES | test | test system | conditions | MIC
COCCNc1ccc(-c2nc(-c3ccc(Oc4ccccc4)cc3)no2)cc1 | broth dilution |  | 48 h | 8 µg/mL
Oc1ccc(Oc2ccc(-c3noc(-c4ccc(O)cc4)n3)cc2)cc1 | broth dilution | ATCC43255 | 48 h | 8 to 128 µg/mL
Cc1ncc([N+](=O)[O-])n1CCO | broth dilution | 630 |  | > 0.5 µg/mL
O=C(NCc1nc(-c2ccc(Br)cc2)c[nH]1)[C@H]1CSC(c2ccccn2)=N1 | broth dilution | R20291 | 24 h | > 50 µg/mL
Oc1cc(-c2nc(-c3ccc(Oc4ccc(C(F)(F)F)cc4)cc3)no2)cc(F)c1O | broth dilution | ATCC43255 | 48 h | 128 µg/mL
O=C(Nc1ncc([N+](=O)[O-])s1)C1CCCCC1 | agar dilution | VPI10463 | 18 h | 5.9 µM
Cl.NCCCc1ccc(Oc2ccc(-c3noc(-c4ccc(O)cc4)n3)cc2)cc1 | broth dilution |  | 48 h | 2 µg/mL
O=C(NCc1nc(-c2ccc(Br)cc2)c[nH]1)Nc1nc2ccc(OC(F)(F)F)cc2s1 | broth dilution | R20291 | 24 h | 12.5 to 25 µg/mL
N#Cc1ccc(Oc2ccc(-c3noc(-c4ccc(O)cc4)n3)cc2)cc1 | broth dilution | ATCC43255 | 48 h | 8 to 128 µg/mL
O=C(O)Cc1ccc(Oc2ccc(-c3noc(-c4ccc(O)cc4)n3)cc2)cc1 | broth dilution |  | 48 h | 50 µg/mL
